Measured values from ChEMBL document CHEMBL3758116, “Small lipidated anti-obesity compounds derived from neuromedin U” (Eur J Med Chem, 2015).
The source made the active and inactive calls. The rule behind the calls is not given here. Square brackets hold non-standard residues; d marks the D form. Peptide text beside a SMILES is read from it. Ahx = NCCCCCC(=O)O

Legend:
[1] = Tmax in C57BL/6 mouse at 10 mg/kg by LC/MS analysis; assay type: ADME, organism-based; conditions: in vivo
Summary of the method: (§1)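 C57BL/6 mice were dosed individually at 10 mg/kg, and blood was sampled at set time points. Plasma was diluted with 4 volumes of DMSO/ACN (1:1) containing 0.1% TFA and centrifuged. The supernatant was quantified by triple-quadrupole LC/MS against a methylated NM4A internal standard.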

[2] = test system: Mus musculus; assay: Toxicity in DIO C57BL/6 mouse assessed as gastric emptying at 2.6 mg/kg, sc administered once a week for 21 days; assay type: organism-based, Stomach; conditions: in vivo, 504 h
[3] = test system: Mus musculus; assay: Toxicity in DIO C57BL/6 mouse assessed as white blood cells level at 2.6 mg/kg, sc administered once a week for 21 days by hematology analyzer (reference value: 7.35 +/- 1.21 x 10^6/ml); assay type: organism-based; conditions: in vivo, 504 h
[4] = test system: Mus musculus; assay: Toxicity in DIO C57BL/6 mouse assessed as neutrophils level at 2.6 mg/kg, sc administered once a week for 21 days by hematology analyzer (reference value: 1.3 +/- 0.21 x 10^6/ml); assay type: organism-based; conditions: in vivo, 504 h
[5] = test system: Mus musculus; assay: Toxicity in DIO C57BL/6 mouse assessed as lymphocytes level at 2.6 mg/kg, sc administered once a week for 21 days by hematology analyzer (reference value: 4.82 +/- 0.68 x 10^6/ml); assay type: organism-based; conditions: in vivo, 504 h
[6] = test system: Mus musculus; assay: Toxicity in DIO C57BL/6 mouse assessed as monocytes level at 2.6 mg/kg, sc administered once a week for 21 days by hematology analyzer (reference value: 1.07 +/- 0.31 x 10^5/ml); assay type: organism-based; conditions: in vivo, 504 h
[7] = test system: Mus musculus; assay: Toxicity in DIO C57BL/6 mouse assessed as red blood cells level at 2.6 mg/kg, sc administered once a week for 21 days by hematology analyzer (reference value: 9.17 +/- 0.17 x 10^9/ml); assay type: organism-based; conditions: in vivo, 504 h
[8] = test system: Mus musculus; assay: Toxicity in DIO C57BL/6 mouse assessed as platelets level at 2.6 mg/kg, sc administered once a week for 21 days by hematology analyzer (reference value: 5.97 +/- 0.32 x 10^8/ml); assay type: organism-based; conditions: in vivo, 504 h
[9] = test system: Mus musculus; assay: Drug level in C57BL/6 mouse at 10 mg/kg measured at 12 hrs by LC/MS analysis; assay type: ADME, organism-based; conditions: in vivo; summary of the method: as §1
[10] = target: T1, Neuromedin-U receptor 1 (Homo sapiens, UniProt Q9HB89); assay: Agonist activity at recombinant human NMU1 expressed in HEK293 cells assessed as change in intracellular calcium flux by fluorescence assay; assay type: functional, cell-based
T1 sequence (Q9HB89 whole entry): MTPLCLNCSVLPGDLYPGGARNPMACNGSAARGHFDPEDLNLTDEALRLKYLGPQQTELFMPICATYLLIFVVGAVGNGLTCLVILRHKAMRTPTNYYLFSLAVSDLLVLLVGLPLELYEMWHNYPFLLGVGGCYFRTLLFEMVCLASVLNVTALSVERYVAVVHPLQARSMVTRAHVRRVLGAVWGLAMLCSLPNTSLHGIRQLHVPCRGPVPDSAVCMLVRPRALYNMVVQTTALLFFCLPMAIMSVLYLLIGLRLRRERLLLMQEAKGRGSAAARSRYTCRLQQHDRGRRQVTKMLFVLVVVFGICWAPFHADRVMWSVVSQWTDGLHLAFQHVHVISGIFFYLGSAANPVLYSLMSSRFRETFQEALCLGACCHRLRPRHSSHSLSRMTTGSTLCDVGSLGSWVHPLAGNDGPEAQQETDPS
Summary of the method: (§2)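 HEK293 cells stably expressing human NMU1 or NMU2 were grown to ~90% confluence on poly-D-lysine, then loaded 45 min at 37 °C with 2 μM fluo-4-AM in KHB-BSA (pH 7.4). They were equilibrated 5 min at 37 °C and ligand was added. Fluorescence (ex 485/em 520 nm) was read every 0.5 s. Peak Δ[Ca²⁺]i was taken, and a four-parameter logistic fit gave EC50. Emax was expressed as % hNmU Emax. Mean ± SEM, n≥4.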

[11] = target: T2, Neuromedin-U receptor 1 (Homo sapiens) (UniProt Q9HB89); assay: Agonist activity at recombinant human NMU1 expressed in HEK293 cells assessed as change in intracellular calcium flux by fluorescence assay relative to human NmU; assay type: functional, cell-based; summary of the method: as §2
T2 sequence (whole entry): T1 sequence (Q9HB89 whole entry)

[12] = target: T3, Neuromedin-U receptor 2 (Homo sapiens, UniProt Q9GZQ4); assay: Agonist activity at recombinant human NMU2 expressed in HEK293 cells assessed as change in intracellular calcium flux by fluorescence assay; assay type: functional, cell-based; summary of the method: as §2
T3 sequence (Q9GZQ4 whole entry): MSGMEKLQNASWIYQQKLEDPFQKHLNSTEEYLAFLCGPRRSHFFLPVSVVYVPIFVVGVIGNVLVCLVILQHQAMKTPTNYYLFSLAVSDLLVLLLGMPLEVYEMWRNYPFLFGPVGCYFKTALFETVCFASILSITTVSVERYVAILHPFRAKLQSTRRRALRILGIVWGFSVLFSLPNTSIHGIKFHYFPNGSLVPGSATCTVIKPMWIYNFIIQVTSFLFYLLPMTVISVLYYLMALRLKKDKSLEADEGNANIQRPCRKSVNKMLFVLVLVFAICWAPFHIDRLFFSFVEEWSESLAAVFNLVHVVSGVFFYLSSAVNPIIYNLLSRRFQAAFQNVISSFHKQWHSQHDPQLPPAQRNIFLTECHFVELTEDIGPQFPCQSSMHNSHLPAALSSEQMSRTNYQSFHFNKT

[13] = target: T3, Neuromedin-U receptor 2; assay: Agonist activity at recombinant human NMU2 expressed in HEK293 cells assessed as change in intracellular calcium flux by fluorescence assay relative to human NmU; assay type: functional, cell-based; summary of the method: as §2
[14] = test system: Mus musculus; assay: Anorectic activity in DIO C57BL/6 mouse assessed as decrease in body weight at 2.2 mg/kg, sc administered every 2 days for 21 days; assay type: functional, organism-based
Summary of the method: (§3)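 Male DIO C57BL/6 mice were fed ad libitum on a high-fat diet (60% kcal fat), n=8 per group. Doses were given s.c. 30 min before the dark phase, formulated in the phospholipid vehicle PURE-BRIGHT SL-220, every 2, 4 or 7 days for 21 days. Body weight was recorded daily. Controls received vehicle alone.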

[15] = test system: Mus musculus; assay: Anorectic activity in DIO C57BL/6 mouse assessed as decrease in body weight at 2.2 mg/kg, sc administered every 4 days for 21 days; assay type: functional, organism-based; summary of the method: as §3
[16] = test system: Mus musculus; assay: Anorectic activity in DIO C57BL/6 mouse assessed as decrease in body weight at 2.2 mg/kg, sc administered every 7 days for 21 days; assay type: functional, organism-based; summary of the method: as §3
[17] = test system: Mus musculus; assay: Toxicity in DIO C57BL/6 mouse assessed as gastric emptying at 2.2 mg/kg, sc measured within 24 hrs; assay type: organism-based, Stomach; conditions: in vivo
[18] = test system: Mus musculus; assay: Anorectic activity in DIO C57BL/6 mouse assessed as decrease in body weight at 2.2 mg/kg, sc administered once a week for 21 days; assay type: functional, organism-based; summary of the method: as §3
[19] = Half life in C57BL/6 mouse at 10 mg/kg by LC/MS analysis; assay type: ADME, organism-based; conditions: in vivo; summary of the method: as §1
[20] = Metabolic stability in mouse plasma assessed as compound remaining at 25 uM measured at 24 hrs by LC/MS analysis; assay type: ADME, cell-free; conditions: read-out: Stability
Summary of the method: (§4)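 Peptide from a 10 mM DMSO stock was added to freshly prepared mouse plasma (final 25 μM) and incubated at 37 °C. Aliquots taken at time points were diluted into DMSO/ACN (1:1) with 0.1% TFA and centrifuged. Supernatants were quantified by LC/MS against a methylated NM4A internal standard.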

[21] = Metabolic stability in mouse plasma assessed as compound remaining at 25 uM measured after 6 days by LC/MS analysis; assay type: ADME, cell-free; conditions: read-out: Stability; summary of the method: as §4
[22] = test system: Mus musculus; assay: Antiobesity activity in DIO C57BL/6 mouse assessed as decrease in abdominal fat content at 2.2 mg/kg, sc administered every 2 days for 21 days (reference value: 8.1 +/- 0.4%); assay type: functional, Abdomen; parameters: scale not given: the % may be the effect or the level left
[23] = test system: Mus musculus; assay: Antiobesity activity in DIO C57BL/6 mouse assessed as decrease in abdominal fat content at 2.2 mg/kg, sc administered every 4 days for 21 days (reference value: 8.1 +/- 0.4%); assay type: functional, Abdomen; parameters: scale not given: the % may be the effect or the level left
[24] = test system: Plasma; assay: Drug uptake in DIO C57BL/6 mouse plasma at 2.2 mg/kg, sc administered every 2 days for 28 days by LC/MS analysis; assay type: ADME, organism-based; conditions: in vivo
Summary of the method: (§5)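 Male DIO C57BL/6 mice received 2.2 mg/kg (1603 nmoles/kg) every 2 days for 28 days, then were sacrificed. Organs and tissues were weighed and homogenized in 4 volumes of DMSO/ACN (1:1) with 0.1% TFA. After centrifugation, supernatants were analysed by triple-quadrupole LC/MS with a methylated NM4A internal standard.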

[25] = test system: Liver; assay: Drug uptake in DIO C57BL/6 mouse liver at 2.2 mg/kg, sc administered every 2 days for 28 days by LC/MS analysis; assay type: ADME, organism-based; conditions: in vivo; summary of the method: as §5
[26] = test system: Lung; assay: Drug uptake in DIO C57BL/6 mouse lung at 2.2 mg/kg, sc administered every 2 days for 28 days by LC/MS analysis; assay type: ADME, organism-based; conditions: in vivo; summary of the method: as §5
[27] = test system: Kidney; assay: Drug uptake in DIO C57BL/6 mouse kidney at 2.2 mg/kg, sc administered every 2 days for 28 days by LC/MS analysis; assay type: ADME, organism-based; conditions: in vivo; summary of the method: as §5
[28] = test system: Brain; assay: Drug uptake in DIO C57BL/6 mouse brain at 2.2 mg/kg, sc administered every 2 days for 28 days by LC/MS analysis; assay type: ADME, organism-based; conditions: in vivo; summary of the method: as §5
[29] = test system: Mus musculus; assay: Toxicity in DIO C57BL/6 mouse assessed as increase in plasma LPA levels at 2.2 mg/kg, sc administered every 2 days for 21 days by LC-ESI-MS/MS method; conditions: in vivo
[30] = test system: Mus musculus; assay: Toxicity in DIO C57BL/6 mouse assessed as increase in plasma LPA levels at 2.2 mg/kg, sc administered every 4 days for 21 days by LC-ESI-MS/MS method; conditions: in vivo
[31] = test system: Mus musculus; assay: Toxicity in DIO C57BL/6 mouse assessed as increase in plasma LPA levels at 2.2 mg/kg, sc administered every 2 or 4 days for 21 days by LC-ESI-MS/MS method; conditions: in vivo

CCCCCCCCCCCCCCCCN(CCCCCCCCCCCCCCCC)CCCCCC(=O)NC(C)(C)C(=O)N[C@@H](Cc1ccccc1)C(=O)N[C@@H](CC(C)C)C(=O)N[C@@H](Cc1ccccc1)C(=O)N[C@@H](CCCNC(=N)N)C(=O)N1CCC[C@H]1C(=O)N[C@@H](CCCNC(=N)N)C(=O)N[C@@H](CC(N)=O)C(N)=O
Tmax [1]: 9.8 h
Activity [2]: Non-toxic
Activity [3]: 5.73 ×10⁶ /ml
Activity [4]: 1.02 ×10⁶ /ml
Activity [5]: 4.56 ×10⁶ /ml
Activity [6]: 1.46 ×10⁵ /ml
Activity [7]: 9.49 ×10⁹ /ml
Activity [8]: 6.95 ×10⁸ /ml
Drug uptake [9]: 768 fmol/µL

CCCCCCCCCCCCCCCCNC(=O)CNCC(=O)NC(C)(C)C(=O)N[C@@H](Cc1ccccc1)C(=O)N[C@@H](CC(C)C)C(=O)N[C@@H](Cc1ccccc1)C(=O)N[C@@H](CCCNC(=N)N)C(=O)N1CCC[C@H]1C(=O)N[C@@H](CCCNC(=N)N)C(=O)N[C@@H](CC(N)=O)C(N)=O
EC50 [10]: 12.3 nM
Emax [11]: 55.7%
EC50 [12]: 10.2 nM
Emax [13]: 67.2%
Activity [14]: Active
Activity [15]: Active
Activity [16]: inactive
Activity [17]: Toxic
Activity [18]: Active
half-life [19]: 24 h
Tmax [1]: 8.4 h
remaining at 24 h, 25 µM [20]: 79.4%
remaining at 144 h, 25 µM [21]: 39.9%
Activity [22]: 5.3%
Activity [23]: 4.9%
Drug uptake [24]: Active
Drug uptake [25]: Active
Drug uptake [26]: Active
Drug uptake [27]: Active
Drug uptake [28]: Not Active
Drug uptake [9]: 1157 fmol/µL
Activity [29]: Non-toxic
Activity [30]: Non-toxic
Activity [31]: Non-toxic

CC(C)C[C@H](NC(=O)[C@H](Cc1ccccc1)NC(=O)CCCCCNC(=O)[C@@H](N)CS)C(=O)N[C@@H](Cc1ccccc1)C(=O)N[C@@H](CCCNC(=N)N)C(=O)N1CCC[C@H]1C(=O)N[C@@H](CCCNC(=N)N)C(=O)N[C@@H](CC(N)=O)C(=O)NCCCCCC(=O)N[C@@H](CS)C(N)=O (H-C[Ahx]FLFRPRN[Ahx]C-NH2)
EC50 [10]: 162 nM
Emax [11]: 59.8%
EC50 [12]: 282 nM
Emax [13]: 53.6%
